{"source": "paper PMC5080318", "about": "(Cancer Chemotherapy and Pharmacology, 2016)", "key": {"[1]": {"tested_on": "phosphorylated histone H3 (pHH3)", "details": "in vitro; cited from earlier work"}, "[2]": {"tested_on": "caspase-cleaved cytokeratin-18 (CK-18)", "assay": "plasma caspase-cleaved CK-18", "type": "in vivo, human", "details": "both schedules", "how_it_was_run": "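Plasma was drawn pre-dose and at 48, 72 and 120 h after the first two 24-h IV infusions in each schedule: Days 1 and 15 of a 4-week cycle, or Day 1 of a 3-week cycle. Further samples were taken pre-dose and at 120 h post-dose up to Cycle 6. Caspase-cleaved CK-18 was quantified by validated ELISA.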"}, "[3]": {"tested_on": "alpha-1-acid glycoprotein (AGP)", "details": "preclinical; ref Boehringer Ingelheim, data on file; cited from earlier work"}, "[4]": {"tested_on": "patients with advanced solid tumors", "details": "in vivo"}, "[5]": {"tested_on": "patients with advanced solid tumors", "assay": "phase I dose escalation: DLT and MTD", "type": "in vivo"}, "[6]": {"assay": "phase I pharmacokinetics, plasma and urine", "type": "in vivo, human", "details": "for mean terminal half-life: range over doses"}, "[7]": {"tested_on": "patients with advanced solid tumors", "assay": "phase I safety: adverse events"}, "[8]": {"tested_on": "xenograft models of human non-small cell lung cancer, colon carcinoma, and pancreas carcinoma", "details": "cited from earlier work"}, "[9]": {"tested_on": "tumor cell lines", "details": "48 h following treatment; cited from earlier work"}, "[10]": {"tested_on": "HCT 116 colorectal cancer model", "details": "preclinical models; ref Boehringer Ingelheim; data on file; cited from earlier work"}, "[11]": {"tested_on": "advanced solid tumors", "assay": "antitumor activity", "type": "in vivo, human"}, "[12]": {"tested_on": "patients with advanced solid tumors", "details": "cited from earlier work"}, "[13]": {"tested_on": "solid tumors and hematological malignancies", "details": "cited from earlier work; for antitumor activity: phase I trials, solid tumors and hematological malignancies"}, "[14]": {"tested_on": "acute myeloid leukemia (AML)", "details": "cited from earlier work; for complete response rate / febrile neutropenia / stomatitis: randomized phase II trial, elderly patients with AML"}}, "note": "Read-outs that look alike come from different tables or passages of the source. Marks after values point to notes of the source that are not given here.", "data": [{"smiles": "CC(C)NC(=O)[C@H]1CCC[C@H]1Nc1nc(Nc2ccc(C(=O)N(C)C3CCN(C)CC3)cc2)ncc1C(F)(F)F", "note": "[BI 811283]", "values": [{"measurement": "time of treatment until pHH3 was reduced", "setting": "[1]", "value": "≤ 1", "unit": "h"}, {"measurement": "level of caspase-cleaved CK-18 in plasma after infusion", "setting": "[2]", "value": "no consistent trend"}, {"measurement": "protein binding", "setting": "[3]", "value": "dependent on the plasma concentrations of alpha-1-acid glycoprotein (AGP)"}, {"measurement": "drug-related Alopecia, grade All", "setting": "[4]", "value": "11 (17.5) n (%)"}, {"measurement": "drug-related Fatigue, grade ≥3", "setting": "[4]", "value": "1 (1.7) n (%)"}, {"measurement": "drug-related Nausea, grade ≥3", "setting": "[4]", "value": "1 (1.6) n (%)"}, {"measurement": "drug-related alopecia, patients", "setting": "[4]", "value": 19.8, "unit": "%"}, {"measurement": "drug-related decreased appetite, patients", "setting": "[4]", "value": 14.9, "unit": "%"}, {"measurement": "drug-related diarrhea, patients", "setting": "[4]", "value": 16.5, "unit": "%"}, {"measurement": "drug-related fatigue, patients", "setting": "[4]", "value": 31.4, "unit": "%"}, {"measurement": "drug-related leukopenia, patients", "setting": "[4]", "value": 28.9, "unit": "%"}, {"measurement": "drug-related nausea, patients", "setting": "[4]", "value": 24.0, "unit": "%"}, {"measurement": "drug-related neutropenia, patients", "setting": "[4]", "value": 33.1, "unit": "%"}, {"measurement": "Patients with DLT", "setting": "[5]; schedule A, 5 mg, n 3, first cycle", "value": 0}, {"measurement": "Patients with DLT", "setting": "[5]; schedule A, 10 mg, n 7, first cycle", "value": 1}, {"measurement": "Patients with DLT", "setting": "[5]; schedule A, 13.5 mg, n 3, first cycle", "value": 0}, {"measurement": "Patients with DLT", "setting": "[5]; schedule A, 18 mg, n 3, first cycle", "value": 0}, {"measurement": "Patients with DLT", "setting": "[5]; schedule A, 24 mg, n 4, first cycle", "value": 0}, {"measurement": "Patients with DLT", "setting": "[5]; schedule A, 32 mg, n 3, first cycle", "value": 0}, {"measurement": "Patients with DLT", "setting": "[5]; schedule A, 43 mg, n 5, first cycle", "value": 0}, {"measurement": "Patients with DLT", "setting": "[5]; schedule A, 58 mg, n 3, first cycle", "value": 0}, {"measurement": "Patients with DLT", "setting": "[5]; schedule A, 78 mg, n 7, first cycle", "value": 1}, {"measurement": "Patients with DLT", "setting": "[5]; schedule A, 105 mg, n 6, first cycle", "value": 1}, {"measurement": "Patients with DLT", "setting": "[5]; schedule A, 125 mg (MTD), n 16 incl. expansion cohort, first cycle", "value": 1}, {"measurement": "Patients with DLT", "setting": "[5]; schedule A, 140 mg, n 3, first cycle", "value": 2}, {"measurement": "maximum tolerated dose (MTD)", "setting": "[5]; schedule A: 24-h infusion Days 1 and 15 of a 4-week cycle", "value": 125, "unit": "mg"}, {"measurement": "Patients with DLT", "setting": "[5]; schedule B, 13.5 mg, n 3, first cycle", "value": 0}, {"measurement": "Patients with DLT", "setting": "[5]; schedule B, 18 mg, n 3, first cycle", "value": 0}, {"measurement": "Patients with DLT", "setting": "[5]; schedule B, 24 mg, n 3, first cycle", "value": 0}, {"measurement": "Patients with DLT", "setting": "[5]; schedule B, 32 mg, n 4, first cycle", "value": 0}, {"measurement": "Patients with DLT", "setting": "[5]; schedule B, 43 mg, n 3, first cycle", "value": 0}, {"measurement": "Patients with DLT", "setting": "[5]; schedule B, 58 mg, n 3, first cycle", "value": 0}, {"measurement": "Patients with DLT", "setting": "[5]; schedule B, 78 mg, n 3, first cycle", "value": 0}, {"measurement": "Patients with retrospectively identified potential DLT", "setting": "[5]; schedule B, 105 mg, n 6", "value": 2}, {"measurement": "Patients with DLT", "setting": "[5]; schedule B, 105 mg, n 6, first cycle", "value": "1^c"}, {"measurement": "Patients with retrospectively identified potential DLT", "setting": "[5]; schedule B, 125 mg, n 3", "value": 1}, {"measurement": "Patients with DLT", "setting": "[5]; schedule B, 125 mg, n 3, first cycle", "value": "0^c"}, {"measurement": "Patients with DLT", "setting": "[5]; schedule B, 150 mg, n 3, first cycle", "value": 0}, {"measurement": "Patients with retrospectively identified potential DLT", "setting": "[5]; schedule B, 180 mg, n 3", "value": 1}, {"measurement": "Patients with DLT", "setting": "[5]; schedule B, 180 mg, n 3, first cycle", "value": "0^c"}, {"measurement": "Patients with DLT", "setting": "[5]; schedule B, 230 mg, second cohort n 3 (after 300 mg), first cycle", "value": 0}, {"measurement": "Patients with DLT", "setting": "[5]; schedule B, 270 mg, n 5, first cycle", "value": 2}, {"measurement": "Patients with DLT", "setting": "[5]; schedule B, 300 mg, n 3, first cycle", "value": 2}, {"measurement": "maximum tolerated dose (MTD)", "setting": "[5]; schedule B: 24-h infusion Day 1 of a 3-week cycle", "value": 230, "unit": "mg"}, {"measurement": "exposure to total BI 811283 (bound and unbound) in patients with higher AGP plasma concentrations", "setting": "[6]; human, in vivo", "value": "trend toward increased exposure"}, {"measurement": "time to maximum plasma concentration after start of infusion", "setting": "[6]; human, in vivo, iv", "value": "20 to 24", "unit": "h"}, {"measurement": "Cmax and AUC0–∞ versus dose", "setting": "[6]; in vivo", "value": "increased in a dose-dependent manner"}, {"measurement": "fraction excreted in urine", "setting": "[6]; in vivo", "value": "4 to 12 % of the administered dose"}, {"measurement": "time after end of infusion in which most of the compound was eliminated", "setting": "[6]; in vivo", "value": "≤ 6", "unit": "h"}, {"measurement": "mean terminal half-life", "setting": "[6]; schedule A", "value": "11.4 to 30.5", "unit": "h"}, {"measurement": "mean terminal half-life", "setting": "[6]; schedule B", "value": "10.1 to 27.0", "unit": "h"}, {"measurement": "deaths considered related to the study treatment", "setting": "[7]; 22 patients with fatal AEs", "value": "None"}, {"measurement": "drug-related Alopecia, grade All", "setting": "[7]; Schedule B, Total (N = 58)", "value": "12 (20.7) n (%)"}, {"measurement": "patients with SAEs regarded as drug related", "setting": "[7]; all patients", "value": "Thirteen"}, {"measurement": "patients with fatal AEs", "setting": "[7]; all patients, n = 22", "value": 18.2, "unit": "%"}, {"measurement": "patients with serious AEs (SAEs)", "setting": "[7]; all patients, n = 61", "value": 50.4, "unit": "%"}, {"measurement": "drug-related SAE febrile neutropenia", "setting": "[7]; all patients, most common drug-related SAE", "value": "seven"}, {"measurement": "patients with SAEs regarded as drug related", "setting": "[7]; schedule A, n = 3", "value": 4.8, "unit": "%"}, {"measurement": "patients with fatal AEs", "setting": "[7]; schedule A, n = 10", "value": 15.9, "unit": "%"}, {"measurement": "patients with serious AEs (SAEs)", "setting": "[7]; schedule A, n = 33", "value": 52.4, "unit": "%"}, {"measurement": "patients with SAEs regarded as drug related", "setting": "[7]; schedule B, n = 10", "value": 17.2, "unit": "%"}, {"measurement": "patients with fatal AEs", "setting": "[7]; schedule B, n = 12", "value": 20.7, "unit": "%"}, {"measurement": "patients with serious AEs (SAEs)", "setting": "[7]; schedule B, n = 28", "value": 48.3, "unit": "%"}, {"measurement": "pHH3 in xenograft models", "setting": "[8]; marker of Aurora B kinase inhibition", "value": "decrease in pHH3"}, {"measurement": "effect on tumor growth in xenograft models", "setting": "[8]; tumor regression in some cases", "value": "dose-dependent inhibition of tumor growth"}, {"measurement": "polyploidy, share of cells", "setting": "[9]", "value": "up to 80%"}, {"measurement": "antitumor activity of weekly and 2-weekly 24-h continuous infusion", "setting": "[10]", "value": "similarly strong antitumor activity"}, {"measurement": "best overall response SD, share of patients", "setting": "[11]; both treatment schedules", "value": "approximately 30%"}, {"measurement": "objective response", "setting": "[11]; either treatment schedule", "value": "No patients"}]}, {"smiles": "O=C(O)c1ccc(Nc2ncc3c(n2)-c2ccc(Cl)cc2C(c2c(F)cccc2F)=NC3)cc1", "note": "[MLN8054]", "values": [{"measurement": "dose-limiting toxicities", "setting": "[12]", "value": "DLTs of liver enzyme elevations were observed"}]}, {"smiles": "COc1cc(Nc2ncc3c(n2)-c2ccc(Cl)cc2C(c2c(F)cccc2OC)=NC3)ccc1C(=O)O", "note": "[alisertib]", "values": [{"measurement": "clinical activity", "setting": "[13]; phase II study, preliminary evidence", "value": "durable disease control in multiple cancer types"}]}, {"smiles": "CC(=O)NCC(=O)N1[C@@H]2CC[C@H]1c1ccc(Nc3ncc(C(F)(F)F)c(NC4CCC4)n3)cc12", "note": "[PF-03814735]", "values": [{"measurement": "antitumor activity", "setting": "[13]", "value": "limited antitumor activity"}]}, {"smiles": "CCN(CCCOc1ccc2c(Nc3cc(CC(=O)Nc4cccc(F)c4)n[nH]3)ncnc2c1)CCOP(=O)(O)O", "note": "[barasertib]", "values": [{"measurement": "response rate", "setting": "[14]; in combination with low-dose cytosine arabinoside (LDAC), AML", "value": 45, "unit": "%"}, {"measurement": "hematological response rate", "setting": "[14]; monotherapy, phase I/II trials, AML", "value": "19–25%"}, {"measurement": "complete response rate", "setting": "[14]", "value": 35.4, "unit": "%"}, {"measurement": "febrile neutropenia", "setting": "[14]", "value": 67, "unit": "%"}, {"measurement": "stomatitis", "setting": "[14]", "value": 71, "unit": "%"}, {"measurement": "clinical activity", "setting": "[13]; advanced solid tumors", "value": "limited activity in solid tumors"}]}, {"smiles": "CO[C@@H](C(=O)N1Cc2n[nH]c(NC(=O)c3ccc(N4CCN(C)CC4)cc3)c2C1)c1ccccc1", "note": "[danusertib]", "values": [{"measurement": "clinical activity", "setting": "[13]; advanced hematological malignancies", "value": "promising clinical activity"}, {"measurement": "clinical activity", "setting": "[13]; phase I/II studies in advanced solid tumors", "value": "limited activity"}]}, {"smiles": "O=C(Nc1c[nH]nc1-c1nc2ccc(CN3CCOCC3)cc2[nH]1)NC1CC1", "note": "[AT9283]", "values": [{"measurement": "antitumor activity", "setting": "[13]", "value": "limited antitumor activity"}]}, {"smiles": "Nc1ccn([C@@H]2O[C@H](CO)[C@@H](O)[C@@H]2O)c(=O)n1", "note": "[LDAC, cytosine arabinoside]", "values": [{"measurement": "complete response rate", "setting": "[14]", "value": 11.5, "unit": "%"}, {"measurement": "febrile neutropenia", "setting": "[14]", "value": 19, "unit": "%"}, {"measurement": "stomatitis", "setting": "[14]", "value": 15, "unit": "%"}]}]}
